Results published in ChEMBL document CHEMBL3734701, “Synthesis and antibacterial activity of 4″-O-(trans-β-arylacrylamido)carbamoyl azithromycin analogs” (2015).
In brackets after ≈: the same amount, converted by molar mass.

Experiments:
Format in all cases: functional
[1] = tested on: Streptococcus pneumoniae; experiment: Antibacterial activity against erythromycin-resistant Streptococcus pneumoniae B1 expressing ermB gene by broth microdilution method
In short: (§1)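 MICs measured in vitro by broth microdilution following NCCL recommendations, against a Gram-positive panel of sensitive and resistant strains. Azithromycin and clarithromycin were tested alongside as references.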

[2] = tested on: Staphylococcus aureus; experiment: Antibacterial activity against erythromycin-susceptible Staphylococcus aureus ATCC 25923 by broth microdilution method
In short: (§2)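 Broth microdilution MIC following the NCCL-recommended method. Panel of sensitive and resistant Gram-positive strains: S. pyogenes S2 (erythromycin-susceptible clinical isolate), S. aureus ATCC25923 and S. pneumoniae ATCC49619 (erythromycin-susceptible). Azithromycin and clarithromycin were run alongside as references.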

[3] = tested on: Streptococcus pneumoniae; experiment: Antibacterial activity against erythromycin-resistant Streptococcus pneumoniae A22072 expressing mefA gene by broth microdilution method; in short: as §1
[4] = tested on: Streptococcus pneumoniae; experiment: Antibacterial activity against erythromycin-resistant Streptococcus pneumoniae AB11 expressing ermB and mefA genes by broth microdilution method; in short: as §1
[5] = tested on: Staphylococcus aureus; experiment: Antibacterial activity against methicillin-susceptible Staphylococcus aureus ATCC 29213 by broth microdilution method; in short: as §1
[6] = tested on: Staphylococcus aureus; experiment: Antibacterial activity against clinically isolated penicillin-resistant Staphylococcus aureus by broth microdilution method
In short: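 Clinical penicillin-resistant S. aureus isolate, not further characterized, tested in a Gram-positive panel. MIC was measured by broth microdilution following NCCL recommendations, with azithromycin and clarithromycin as references.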

[7] = tested on: Streptococcus pneumoniae; experiment: Antibacterial activity against erythromycin-susceptible Streptococcus pneumoniae ATCC 49619 by broth microdilution method; in short: as §2
[8] = tested on: Streptococcus pyogenes; experiment: Antibacterial activity against clinically isolated erythromycin-resistant Streptococcus pyogenes R2 by broth microdilution method; in short: as §1
[9] = tested on: Streptococcus pyogenes; experiment: Antibacterial activity against clinically isolated erythromycin-susceptible Streptococcus pyogenes S2 by broth microdilution method; in short: as §2

| SMILES | MIC [1] | MIC [2] | MIC [3] | MIC [4] | MIC [5] | MIC [6] | MIC [7] | MIC [8] | MIC [9] |
| --- | --- | --- | --- | --- | --- | --- | --- | --- | --- |
| CC[C@H]1OC(=O)[C@@H](C)[C@H](O[C@H]2C[C@@](C)(OC)[C@@H](OC(=O)NNC(=O)/C=C/c3ccccc3F)[C@H](C)O2)[C@@H](C)[C@H](O[C@H]2O[C@@H](C)C[C@@H](N(C)C)[C@@H]2O)[C@@](C)(O)C[C@H](C)CN(C)[C@@H](C)[C@@H]2OC(=O)O[C@@]12C | 16 µg/mL (≈ 16.3 µM) | 4 µg/mL (≈ 4.08 µM) | 2 µg/mL (≈ 2.04 µM) | 32 µg/mL (≈ 32.6 µM) | 8 µg/mL (≈ 8.15 µM) | 16 µg/mL (≈ 16.3 µM) | 8 µg/mL (≈ 8.15 µM) | 64 µg/mL (≈ 65.2 µM) | 0.25 µg/mL (≈ 0.255 µM) |
| CC[C@H]1OC(=O)[C@@H](C)[C@H](O[C@H]2C[C@@](C)(OC)[C@@H](OC(=O)NNC(=O)/C=C/c3ccc(OC)c(OC)c3)[C@H](C)O2)[C@@H](C)[C@H](O[C@H]2O[C@@H](C)C[C@@H](N(C)C)[C@@H]2O)[C@@](C)(O)C[C@H](C)CN(C)[C@@H](C)[C@@H]2OC(=O)O[C@@]12C | 32 µg/mL (≈ 31.3 µM) | 8 µg/mL (≈ 7.82 µM) | 0.5 µg/mL (≈ 0.489 µM) | 8 µg/mL (≈ 7.82 µM) | 16 µg/mL (≈ 15.6 µM) | 8 µg/mL (≈ 7.82 µM) | 2 µg/mL (≈ 1.95 µM) | 64 µg/mL (≈ 62.5 µM) | 0.5 µg/mL (≈ 0.489 µM) |
| CC[C@@H]1OC(=O)[C@H](C)[C@@H](O[C@H]2C[C@@](C)(OC)[C@@H](OC(=O)NNC(=O)/C=C/c3cccs3)[C@H](C)O2)[C@@H](C)[C@@H](O[C@@H]2O[C@H](C)C[C@H](N(C)C)[C@H]2O)[C@](C)(O)C[C@@H](C)CN(C)[C@H](C)[C@@H](OC(=O)NCc2ccccc2)[C@]1(C)O | 2 µg/mL (≈ 1.86 µM) | 1 µg/mL (≈ 0.929 µM) | 0.06 µg/mL (≈ 0.0557 µM) | 4 µg/mL (≈ 3.72 µM) | 4 µg/mL (≈ 3.72 µM) | 2 µg/mL (≈ 1.86 µM) | 0.5 µg/mL (≈ 0.465 µM) | 32 µg/mL (≈ 29.7 µM) | 0.25 µg/mL (≈ 0.232 µM) |
| CC[C@H]1OC(=O)[C@@H](C)[C@H](O[C@H]2C[C@@](C)(OC)[C@@H](OC(=O)NNC(=O)/C=C/c3cc(OC)c(OC)c(OC)c3)[C@H](C)O2)[C@@H](C)[C@H](O[C@H]2O[C@@H](C)C[C@@H](N(C)C)[C@@H]2O)[C@@](C)(O)C[C@H](C)CN(C)[C@@H](C)[C@@H]2OC(=O)O[C@@]12C | 32 µg/mL (≈ 30.4 µM) | 8 µg/mL (≈ 7.6 µM) | 0.5 µg/mL (≈ 0.475 µM) | 16 µg/mL (≈ 15.2 µM) | 16 µg/mL (≈ 15.2 µM) | 16 µg/mL (≈ 15.2 µM) | 4 µg/mL (≈ 3.8 µM) | 64 µg/mL (≈ 60.8 µM) | 0.5 µg/mL (≈ 0.475 µM) |
| CC[C@H]1OC(=O)[C@@H](C)[C@H](O[C@@H]2C[C@](C)(OC)[C@H](OC(=O)NNC(=O)/C=C/c3ccc(Cl)cc3)[C@@H](C)O2)[C@H](C)[C@H](O[C@H]2O[C@@H](C)C[C@@H](N(C)C)[C@@H]2O)[C@@](C)(O)C[C@H](C)CN(C)[C@@H](C)[C@H](OC(=O)NCc2ccccc2)[C@@]1(C)O | 4 µg/mL (≈ 3.62 µM) | 1 µg/mL (≈ 0.905 µM) | 0.25 µg/mL (≈ 0.226 µM) | 2 µg/mL (≈ 1.81 µM) | 4 µg/mL (≈ 3.62 µM) | 2 µg/mL (≈ 1.81 µM) | 0.5 µg/mL (≈ 0.453 µM) | 16 µg/mL (≈ 14.5 µM) | 0.5 µg/mL (≈ 0.453 µM) |
| CC[C@@H]1OC(=O)[C@H](C)[C@@H](O[C@@H]2C[C@](C)(OC)[C@H](O)[C@@H](C)O2)[C@@H](C)[C@@H](O[C@@H]2O[C@H](C)C[C@H](N(C)C)[C@H]2O)[C@](C)(O)C[C@@H](C)CN(C)[C@H](C)[C@@H](O)[C@]1(C)O | > 128 µg/mL | 0.25 µg/mL (≈ 0.334 µM) | 4 µg/mL (≈ 5.34 µM) | 256 µg/mL (≈ 342 µM) | 1 µg/mL (≈ 1.34 µM) | 0.12 µg/mL (≈ 0.16 µM) | 0.03 µg/mL (≈ 0.0401 µM) | ≥ 128 µg/mL | 0.25 µg/mL (≈ 0.334 µM) |
| CC[C@@H]1OC(=O)[C@H](C)[C@@H](O[C@H]2C[C@@](C)(OC)[C@@H](OC(=O)NNC(=O)/C=C/c3ccccc3)[C@H](C)O2)[C@@H](C)[C@@H](O[C@@H]2O[C@H](C)C[C@H](N(C)C)[C@H]2O)[C@](C)(O)C[C@@H](C)CN(C)[C@H](C)[C@@H](OC(=O)NCc2ccc(OC)cc2)[C@]1(C)O | 2 µg/mL (≈ 1.82 µM) | 1 µg/mL (≈ 0.909 µM) | 0.25 µg/mL (≈ 0.227 µM) | 8 µg/mL (≈ 7.27 µM) | 4 µg/mL (≈ 3.64 µM) | 4 µg/mL (≈ 3.64 µM) | 0.25 µg/mL (≈ 0.227 µM) | 32 µg/mL (≈ 29.1 µM) | 0.25 µg/mL (≈ 0.227 µM) |
